Compounds with a hit are over-represented: about 2.6% of the library has one in this group of screens.
miR122 inh: blocks miR-122 activity in Huh7 sensor cells; activation (reporter increase), % at 12.5 µM; hit rate 0.3% among 340,000; AID 602342; Huh7 miR-122 Renilla luciferase sensor, 48 h; neutral wells = 0, positive control = 100;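 active = mean replicate activation score at least 90 and every replicate individually at or above 90; inconclusive = only one of the two criteria met; inactive = neither criterion met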;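 also: higher luciferase means less miR-122 activity so hits act as miR-122 inhibitors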
DENV2 CPE: DENV2-induced cell death inhibition; DENV2-infected cells, cytopathic effect rescue, plate reader; CPE inhibition, % at 9.99 µM; hit rate 1.7% among 350,000; AID 651640; in the data active = CPE inhibition above about 20%, passing the limit was not always enough; inconclusive = no clear call, values can overlap the other calls; tested in BHK-21 cells;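 also: 0% = median of neutral control wells and 100% = median of positive control wells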
CFTR F508del cor: CFTR F508del correction in bronchial cells | hit rate 0.36% among 350,000 | CFBE cells, YFP halide quenching; stimulated with forskolin plus potentiator P3; % fluorescence drop versus neutral controls | activity (quench increase), % at 7.58 µM;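 active = mean added fluorescence quench of at least 8% versus neutral control, with both replicates also reaching 8%; inconclusive = only one of the mean or replicate conditions met; inactive = mean below 8% and not both replicates reaching 8%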;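 also: cells transiently co-express mutant CFTR-F508del with the halide-sensitive YFP; corrector assay measuring rescue of mutant channel to the surface after 24 h compound exposure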
E-sel inducer: E-selectin induction on HUVECs. P16581. HUVEC E-selectin immunofluorescence imaging; normalized: neutral wells 0, TNF-alpha wells 100. activation, % at 7.58 µM. hit rate 0.37% among 260,000. AID 686992;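 active = mean E-selectin-positive cell signal at least 10% of the positive control, reached in at least 60% of replicates, without over 20% cell loss; inconclusive = no rule given, readout overlaps actives, possibly toxicity-flagged; inactive = the rest, including those meeting only one limit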
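Assay system: HUVEC, human umbilical vein endothelial cells / Amount: 3,000 HUVEC/well / Controls: TNF-alpha positive control, DMSO neutral control / Compound dosing: single concentration / Medium: EGM-2 over gelatin coat / Evaluation: percent E-selectin-positive cells / Signal: immunofluorescence imaging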
ERAP1 inh: blocks human ERAP1 aminopeptidase activity; Q9NZ08; inhibition, % at 10.7 µM; recombinant ERAP1, Leu-AMC fluorescence, 60 min; hit rate 0.15% among 340,000;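 active = mean replicate inhibition of at least 30%, or all replicates individually reaching that 30% level; inactive = mean below 30% and not every replicate reaching it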;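 also: 0% = neutral control wells and 100% = L-leucinethiol positive control wells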
Target sequence (Q9NZ08 whole entry, looked up): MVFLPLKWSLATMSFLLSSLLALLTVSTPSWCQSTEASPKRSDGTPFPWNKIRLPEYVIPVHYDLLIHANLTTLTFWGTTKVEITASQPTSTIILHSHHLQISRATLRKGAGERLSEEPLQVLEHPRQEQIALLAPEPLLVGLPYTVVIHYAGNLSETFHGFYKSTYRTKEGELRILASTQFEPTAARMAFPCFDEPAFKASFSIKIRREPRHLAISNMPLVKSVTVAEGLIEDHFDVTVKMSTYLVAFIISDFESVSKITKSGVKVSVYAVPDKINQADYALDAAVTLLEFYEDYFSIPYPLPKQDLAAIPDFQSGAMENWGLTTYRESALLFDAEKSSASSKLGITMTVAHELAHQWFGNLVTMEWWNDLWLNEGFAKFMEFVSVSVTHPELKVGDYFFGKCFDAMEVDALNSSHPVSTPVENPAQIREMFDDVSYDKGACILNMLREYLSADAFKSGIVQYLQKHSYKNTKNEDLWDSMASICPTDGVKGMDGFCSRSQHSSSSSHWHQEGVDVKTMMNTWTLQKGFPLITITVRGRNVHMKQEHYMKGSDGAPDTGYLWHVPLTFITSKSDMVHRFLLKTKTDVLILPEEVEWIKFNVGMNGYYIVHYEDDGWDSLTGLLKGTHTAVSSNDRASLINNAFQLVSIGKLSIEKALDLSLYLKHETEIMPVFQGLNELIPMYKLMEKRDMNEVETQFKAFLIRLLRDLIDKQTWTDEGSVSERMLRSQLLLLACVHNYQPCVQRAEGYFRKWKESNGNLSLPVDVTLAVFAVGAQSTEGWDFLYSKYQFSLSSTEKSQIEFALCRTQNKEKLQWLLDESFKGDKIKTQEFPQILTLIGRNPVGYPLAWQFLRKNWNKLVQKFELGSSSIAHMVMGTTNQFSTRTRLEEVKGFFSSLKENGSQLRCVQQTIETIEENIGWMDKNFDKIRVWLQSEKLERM
GSIS activator: GLuc luminescence reporter in INS-1E cells, primary screen for activators of glucose-dependent secretion of insulin; INS-1E GLuc reporter insulin secretion, 2-3 h; hit rate 0.61% among 370,000; activation, % at 16.6 µM; AID 743287;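 active = lowest replicate activation of at least 40%, so every replicate reaches that level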;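 also: 0% = median of neutral control wells and 100% = median of IBMX positive control wells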
An asterisk follows results filed as active; ? = inconclusive; nt = not tested or not shown; [ ] = dose if it differs, or a comment.

SMILES	miR122 inh	DENV2 CPE	CFTR F508del cor	E-sel inducer	ERAP1 inh	GSIS activator
Cc1noc(C)c1NC(=O)N[C@H]1CC[C@H](CCNC(=O)C2CCCC2)O[C@@H]1CO	-11[16.7 µM]	20*	-2	0	0	12
O=S1(=O)CCO[C@H]2Cc3ccccc3[C@H]2N1Cc1ccc(Cl)cc1	-1	85*	0	0	nt	8
C[C@H](CO)N1C[C@H](C)[C@@H](CN(C)Cc2ccc(Cl)c(Cl)c2)Oc2ccc(NC(=O)NC3CCCCC3)cc2CC1=O	-1[16.7 µM]	-20	2	-3	0	-20
COc1ccc2c3c(n(C)c2c1)[C@H](CO)N(C(=O)Cc1ccccc1)CC31CN(C(C)=O)C1	nt	4	-1	0	0	11
COCC#Cc1ccc([C@H]2[C@@H](CO)N3CCCCN(S(=O)(=O)c4ccc(OC)cc4)C[C@@H]23)cc1	-1[16.7 µM]	-16	0	0	1	5
C[C@@H]1CCCCO[C@@H](CN(C)C(=O)CCC(F)(F)F)[C@@H](C)CN([C@H](C)CO)C(=O)c2cc(NC(=O)Nc3ccc4c(c3)OCO4)ccc2O1	0[16.7 µM]	42*	0	0	0	5
CS(=O)(=O)Nc1ccc2c(c1)[C@@H]1C[C@@H](CC(=O)NCC3CC3)O[C@H](CO)[C@@H]1O2	-2[16.7 µM]	1	0	0	1	16
COc1ccc(CC(=O)OCn2nnc3ccccc3c2=O)cc1OC	-8	-1	-4	3	nt	44*
C[C@@H]1CCCCO[C@@H](CN(C)C(=O)Nc2ccccc2)[C@@H](C)CN([C@@H](C)CO)C(=O)c2cc(NS(=O)(=O)c3ccccc3)ccc2O1	nt	0	-1	nt	2	-10
COc1cc(/C=C2\C(=N)N3N=C(S(C)(=O)=O)SC3=NC2=O)ccc1OCCOc1ccccc1C	-6	3	nt	0	5	nt
CC(=NNC(=S)N1CC2CCC(CC2)C1)c1ccccn1	nt	7	6	0	-2	nt
CC1CCc2c(N3CCC(O)CC3)c(F)cc3c(=O)c(C(=O)O)cn1c23 (stereo not drawn)	-15	-4	-1	6	0	nt
CCC(=O)N1C[C@H]2[C@@H](c3ccccc31)[C@@H](CO)N2Cc1ccccc1OC	25[16.7 µM]	-3	-1	0	1	3
O=C1N(Cc2ccccc2)Cc2ccccc2[C@H]2OC(c3ccc(OCCCO)cc3)=N[C@@]12Cc1ccccc1	nt	1	3	nt	0	nt
Cc1ccc(C(=O)NCCc2cc3ccc(C)c(C)c3[nH]c2=O)cc1[N+](=O)[O-]	nt	50*	-2	nt	0	-2
C[C@H](CO)N1C[C@H](C)[C@H](CN(C)C(=O)Nc2ccc(F)cc2)Oc2ccc(NS(C)(=O)=O)cc2CC1=O	2[16.7 µM]	-3	-2	-26	0	2
COC(=O)[C@@]1(Cc2ccc(F)cc2)[C@H]2c3cc(C(=O)N(C)C)n(CCF)c3C[C@H]2CN1C(=O)c1ccccc1	nt	3	-4	0	nt	-37
C[C@@H]1CN([C@@H](C)CO)C(=O)CCCn2cc(nn2)CO[C@@H]1CN(C)S(=O)(=O)c1ccc(Cl)cc1	-1[16.7 µM]	nt	0	0	nt	0
Cc1ccc(S(=O)(=O)Nc2ccc3c(c2)CC(=O)N([C@@H](C)CO)C[C@@H](C)[C@H](CN(C)Cc2ccc(Oc4ccccc4)cc2)O3)cc1	-8[16.7 µM]	-26	4	0	1	4
CC(C)c1cn(CC[C@H]2CC[C@H](NC(=O)C3CCOCC3)[C@H](CO)O2)nn1	nt	-3	0	1	2	1
C[C@@H]1CN([C@@H](C)CO)C(=O)c2cccc(NC(=O)Nc3ccc(F)cc3)c2O[C@H]1CN(C)CC1CCCCC1	17[16.7 µM]	-1	3	58*	4	-14
COCCNC(=O)C1CCCN(C(=O)c2cc(C)nn2C(C)(C)C)CC1 (stereo not drawn)	-1	21*	-1	0	-3	3
CO[C@H]1CN(C)C(=O)c2cc(NC(=O)Nc3cccc(Cl)c3)ccc2OC[C@@H](C)N(C)C[C@@H]1C	5[16.7 µM]	-3	-3	0	nt	-13
COc1cccc(-c2ccc([C@H]3[C@H](CO)N4C(=O)CN(C(=O)C5CC5)C[C@@H]34)cc2)c1	nt	29*	0	0	2	8

Compound activity: PubChem BioAssay, Broad Institute
